Here are results for 19 compounds from ChEMBL document CHEMBL1140210, “In pursuit of natural product leads: synthesis and biological evaluation of 2-[3-hydroxy-2-[(3-hydroxypyridine-2-carbonyl)amino]phenyl]benzoxazole-4-carboxylic acid (A-33853) and its analogues: discovery of N-(2-benzoxazol-2-ylphenyl)benzamides as novel antileishmanial chemotypes” (J Med Chem, 2008).

Activity calls are given as the source filed them. The calls are words filed in the database; no cut-off is given here.

Data set [1] relates to Leishmania donovani. Nature of the data set: Antileishmanial activity against Leishmania donovani MHOM/ET/67/L82 at 0.8 ug/mL. It is filed as functional.
A further data set deals with L6. Nature of the data set: Cytotoxicity against rat L6 cells. It is filed as cell-based. The note with it: for Activity: rat, l6; for IC50: Rattus norvegicus, L6.
In data set [2] the test system is Leishmania donovani. Description: Antileishmanial activity against Leishmania donovani MHOM/ET/67/L82. It is filed as functional, organism-based. The method, boiled down:
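Tested on axenic amastigote cultures of L. donovani strain MHOM/ET/67/L82. Activity is reported as IC50.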

Data set [3] relates to Leishmania donovani. Description: Antiparasitic activity against Leishmania donovani amastigote in mouse peritoneal macrophages assessed as reduction of parasite burden at 10 ug/mL after 96 hrs. The data set is classed as functional, organism-based.
Data set [4] can be described thus: Selectivity index, ratio of IC50 for rat L6 cells to IC50 for Leishmania donovani MHOM/ET/67/L82. The data set is classed as toxicity, cell-based. The note with it: read-out: Ratio IC50.
Another data set deals with Trypanosoma cruzi. Description: Antitrypanosomal activity against Trypanosoma cruzi Tulahuen C2C4 at 4.8 ug/mL. It is filed as functional.
For a further data set, the system named is Plasmodium falciparum. Nature of the data set: Antimalarial activity against chloroquine and pyrimethamine-resistant Plasmodium falciparum K1 at 4.8 ug/mL. The data set is classed as functional.
For data set [5], the system named is Leishmania donovani. Description: Antileishmanial activity against Leishmania donovani MHOM/ET/67/L82 at 4.8 ug/mL. The data set is classed as functional.

In the data set with Leishmania donovani [1], `O=C(Nc1c(O)cccc1-c1nc2c(C(=O)O)cccc2o1)c1cc(O)c(O)c(O)c1` returned an inhibition at 0.8 µg/mL of less than 30%. Also, the Activity result in the data set on L6 is reported as “Not Traceable”.

Regarding `O=C(Nc1c(O)cccc1-c1nc2c(C(=O)O)cccc2o1)c1ccccn1`, the half-inhibitory concentration (IC50) in the data set on Leishmania donovani [2] stood at 0.31 µM; in the data set with L6, 30.6 µM. For the same compound, the outcome in the data set with Leishmania donovani [3] was inactive. Also, the selectivity ratio in data set [4] came to 99.

For `O=C(Nc1ccccc1-c1nc2c(C(=O)O)cccc2o1)c1ccccc1`, the half-maximal inhibitory concentration (IC50) in the data set with Leishmania donovani [2] turned out to be 0.96 µM; in the data set on L6 it was 114 µM. The result with Leishmania donovani [3] was inactive. Further, in data set [4], the selectivity ratio was determined as 118.

`O=C(Nc1c(O)cccc1-c1nc2c(C(=O)O)cccc2o1)c1ccc(F)c(F)c1F`: the IC50 with Leishmania donovani [2] turned out to be 1.9 µM; in the data set with L6, 210 µM. In data set [4], the selectivity ratio amounted to 111.

On to `CCCCCCCCCCCCCCCCOP(=O)([O-])OCC[N+](C)(C)C` [MILTEFOSINE], for which, in data set [4], the selectivity ratio amounted to 565. Further, in the data set with L6, the IC50 was 147 µM.

On to `O=C(Nc1c(O)cccc1-c1nc2c(C(=O)O)cccc2o1)c1ccccc1`, for which the IC50 is 1.73 µM with Leishmania donovani [2] and greater than 240 µM with L6. Further, the selectivity ratio in data set [4] is greater than 138.

As for `O=C(Nc1c(O)cccc1-c1nc2c(C(=O)O)cccc2o1)c1cc(-c2ccccc2)nc2ccccc12`, the IC50 is 1.17 µM in the data set with Leishmania donovani [2] and 108 µM with L6. The selectivity ratio in data set [4] came to 92.

On to `O=C(Nc1c(O)cccc1-c1nc2c(C(=O)O)cccc2o1)c1ncccc1F`, for which the IC50 worked out at 0.52 µM with Leishmania donovani [2] and 204 µM in the data set on L6. Further, the result with Leishmania donovani [3] was inactive. Also, the selectivity ratio in data set [4] amounted to 392.

For the compound `O=C(Nc1c(O)cccc1-c1nc2c(C(=O)O)cccc2o1)c1ccccc1O`, the IC50 came to 0.85 µM with Leishmania donovani [2] and 85.1 µM in the data set with L6. Also, the result in the data set with Leishmania donovani [3] was inactive. Besides, the selectivity ratio in data set [4] was determined as 100.

On to `O=C(Nc1c(O)cccc1-c1nc2c(C(=O)O)cccc2o1)c1ncccc1O`, for which the values for the inhibition at 4.8 µg/mL with Trypanosoma cruzi, with Plasmodium falciparum and with Leishmania donovani [5] were 96%, 97% and 100%, respectively. Further, the IC50 stood at 0.08 µM in the data set with Leishmania donovani [2] and 14.2 µM in the data set on L6. Also, in data set [4], the selectivity ratio is 185. For the same compound, the inhibition at 0.8 µg/mL in the data set with Leishmania donovani [1] was 100%.

Consider `O=C(Nc1c(O)cccc1-c1nc2c(C(=O)O)cccc2o1)c1cccc(Cl)c1`, for which the concentration for half-maximal inhibition (IC50) in the data set with Leishmania donovani [2] came out at 1.93 µM; with L6, 143 µM. Moreover, in data set [4], the selectivity ratio came to 74.

As for `O=C(Nc1c(O)cccc1-c1nc2c(C(=O)O)cccc2o1)c1cc2ccccc2[nH]1`, the IC50 in the data set on Leishmania donovani [2] was 0.68 µM; with L6, 212 µM. Moreover, the outcome with Leishmania donovani [3] was inactive. Further, the selectivity ratio in data set [4] is 312.

Turning to `O=C(Nc1c(O)cccc1-c1nc2c(C(=O)O)cccc2o1)c1cccnc1`, the figures for the IC50 in the data set with Leishmania donovani [2] and in the data set with L6 were 4.36 µM and 240 µM, respectively. In data set [4], the selectivity ratio turned out to be 55.

Regarding `O=C(Nc1c(O)cccc1-c1nc2c(C(=O)O)cccc2o1)c1cc(-c2ccccc2)on1`, the IC50 stood at 0.93 µM with Leishmania donovani [2] and 141 µM in the data set with L6. Besides, the result with Leishmania donovani [3] was inactive. In data set [4], the selectivity ratio came to 152.

Consider `COc1cccc(-c2nc3c(C(=O)O)cccc3o2)c1NC(=O)c1cc2ccccc2[nH]1`, for which the IC50 in the data set on Leishmania donovani [2] was 3.07 µM; with L6, 211 µM. Further, the selectivity ratio in data set [4] came to 69.

`Cc1cc(C(=O)Nc2c(O)cccc2-c2nc3c(C(=O)O)cccc3o2)no1` showed an inhibition at 0.8 µg/mL with Leishmania donovani [1] of less than 30%. Also, the Activity entry in the data set on L6 was “Not Traceable”.

Consider `O=C(Nc1c(O)cccc1-c1nc2c(C(=O)O)cccc2o1)c1cnccn1`, for which the concentration for half-maximal inhibition (IC50) in the data set with Leishmania donovani [2] came to 0.51 µM; in the data set on L6, 94.4 µM. The result in the data set with Leishmania donovani [3] was inactive. The selectivity ratio in data set [4] turned out to be 185.

Turning to `O=C(Nc1c(O)cccc1-c1nc2c(C(=O)O)cccc2o1)c1cccnc1Cl`, the inhibition at 0.8 µg/mL in the data set on Leishmania donovani [1] is less than 30%. Also, the Activity result with L6 is “Not Traceable”.

Turning to `COc1cccc(-c2nc3c(C(=O)O)cccc3o2)c1NC(=O)c1cccnc1Cl`, the inhibition at 0.8 µg/mL in the data set on Leishmania donovani [1] is less than 30%. Besides, in the data set with L6, the Activity entry is recorded as “Not Traceable”.

One may read the inhibition as the share of the control response that was lost under treatment. A high value points to a strong effect. As a reminder, the IC50 is the midpoint of a concentration-inhibition curve. Lower therefore signals higher potency.
